According to ChEMBL document CHEMBL1240443, “A study of cytotoxicity of novel chlorokojic acid derivatives with their antimicrobial and antiviral activities” (Eur J Med Chem, 2010):
≈ marks a conversion by molar mass, not a printed value.

Legend:
[1] = system: Candida parapsilosis; test: Antifungal activity against Candida parapsilosis ATCC 22019 by spectrophotometry; assay type: functional; conditions: Lodderomyces parapsilosis
How it was run: (§1)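 Yeast broth microdilution in RPMI-1640 with L-glutamine, buffered to pH 7 with MOPS. Inoculum 10^5 c.f.u./mL, prepared by the spectrophotometric method. Two-fold dilutions from 256 to 0.125 µg/mL. Incubated at 35 °C for 24 h and 48 h in a humid chamber, triplicate.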

[2] = system: Candida albicans; test: Antifungal activity against Candida albicans ATCC 10231 by spectrophotometry; assay type: functional; how it was run: as §1
[3] = system: Acinetobacter baumannii; test: Antimicrobial activity against cephalosporin-resistant Acinetobacter baumannii by spectrophotometry; assay type: functional
How it was run: (§2)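 Broth microdilution in Mueller–Hinton broth. Two-fold dilutions from 256 to 0.125 µg/mL. Inoculum 10^5 c.f.u./mL, diluted from a McFarland 0.5 culture. Incubated at 35 °C for 24 h and 48 h in a humid chamber, triplicate.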

[4] = system: Enterococcus faecalis; test: Antimicrobial activity against cephalosporin-resistant Enterococcus faecalis by spectrophotometry; assay type: functional; how it was run: as §2
[5] = system: Enterococcus faecalis; test: Antimicrobial activity against Enterococcus faecalis ATCC 29212 by spectrophotometry; assay type: functional; how it was run: as §2
[6] = system: Bacillus subtilis; test: Antimicrobial activity against ceftriaxone-resistant Bacillus subtilis by spectrophotometry; assay type: functional; how it was run: as §2
[7] = system: Bacillus subtilis; test: Antimicrobial activity against Bacillus subtilis ATCC 6633 by spectrophotometry; assay type: functional; how it was run: as §2
[8] = system: Escherichia coli; test: Antimicrobial activity against extended spectrum beta lactamase expressing Escherichia coli by spectrophotometry; assay type: functional; how it was run: as §2
[9] = system: Acinetobacter baumannii; test: Antimicrobial activity against Acinetobacter baumannii RSKK 02026 by spectrophotometry; assay type: functional; how it was run: as §2
[10] = system: Pseudomonas aeruginosa; test: Antimicrobial activity against trimethoprim-sulfamethoxazole and tazobactum-induced Pseudomonas aeruginosa by spectrophotometry; assay type: functional; how it was run: as §2
[11] = system: Staphylococcus aureus; test: Antimicrobial activity against methicillin-resistant Staphylococcus aureus by spectrophotometry; assay type: functional; how it was run: as §2
[12] = Cytotoxicity against MDBK cells after 48 hrs; assay type: cell-based, Bos taurus; conditions: cattle
[13] = system: Klebsiella pneumoniae; test: Antimicrobial activity against extended spectrum beta lactamase expressing Klebsiella pneumoniae by spectrophotometry; assay type: functional; how it was run: as §2
[14] = system: Human respirovirus 3; test: Antiviral activity against parainfluenza-3 virus infected in Vero cells assessed as reduction of virus-induced cytopathic effect; assay type: functional
How it was run: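 Vero cells grown in EMEM with 10% fetal calf serum. Two-fold dilutions from 51.2 to 0.012 µg/mL, with PI-3 added at its TCID50-based titre, held 2 h at 37 °C in 5% CO2. CPE scored by microscope against untreated controls, giving the CPE-inhibitory concentration range.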

[15] = system: Klebsiella pneumoniae; test: Antimicrobial activity against Klebsiella pneumoniae RSKK 574 by spectrophotometry; assay type: functional; how it was run: as §2
[16] = system: Escherichia coli; test: Antimicrobial activity against Escherichia coli ATCC 35218 by spectrophotometry; assay type: functional; how it was run: as §2
[17] = system: Pseudomonas aeruginosa; test: microbe, parasite or virus in culture; conditions: ATCC 10145
[18] = system: Proteus mirabilis; test: Antimicrobial activity against Proteus mirabilis ATCC 7002 by spectrophotometry; assay type: functional; how it was run: as §2
[19] = system: Proteus mirabilis; test: Antimicrobial activity against extended spectrum beta lactamase expressing Proteus mirabilis by spectrophotometry; assay type: functional; how it was run: as §2
[20] = Cytotoxicity against african green monkey Vero cells after 48 hrs; assay type: cell-based; conditions: chlorocebus sabaeus
How it was run: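 Confluent cell monolayers exposed to two-fold (Log2) dilutions of each sample (51.2–0.012 µg/mL) in EMEM, 5% CO2, 37 °C, 48 h. Scored by light microscopy against untreated cultures; rows damaging all cells counted toxic. Maximum non-toxic concentration (MNTC, µg/mL) taken as highest concentration leaving cells unaffected. Vero grown in EMEM/10% fetal calf serum with streptomycin/penicillin.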

| Compound | MIC [1] [µg/mL] | MIC [2] [µg/mL] | MIC [3] [µg/mL] | MIC [4] [µg/mL] | MIC [5] [µg/mL] | MIC [6] [µg/mL] | MIC [7] [µg/mL] | MIC [8] [µg/mL] | MIC [9] [µg/mL] | MIC [10] [µg/mL] | MIC [11] [µg/mL] | MNTC at 48 h [12] [µg/mL] | MIC [13] [µg/mL] | CPE-inhibitory concentration [14] [µg/mL] | MIC [15] [µg/mL] | MIC [16] [µg/mL] | MIC [17] [µg/mL] | MIC [18] [µg/mL] | MIC [19] [µg/mL] | MNTC at 48 h [20] [µg/mL] |
| --- | --- | --- | --- | --- | --- | --- | --- | --- | --- | --- | --- | --- | --- | --- | --- | --- | --- | --- | --- | --- |
| OC(Cn1cncn1)(Cn1cncn1)c1ccc(F)cc1F [FLUCONAZOLE] | 4 (≈ 13.1 µM) | 2 (≈ 6.53 µM) |  |  |  |  |  |  |  |  |  |  |  |  |  |  |  |  |  |  |
| O=c1cc(CCl)oc(CN2CCN(Cc3ccc(F)cc3)CC2)c1O | 16 (≈ 43.6 µM) | 16 (≈ 43.6 µM) | 64 (≈ 174 µM) | 32 (≈ 87.2 µM) | 16 (≈ 43.6 µM) | 64 (≈ 174 µM) | 32 (≈ 87.2 µM) | 64 (≈ 174 µM) | 32 (≈ 87.2 µM) | 64 (≈ 174 µM) | 64 (≈ 174 µM) | 1.6 | 64 (≈ 174 µM) | 0.05 | 16 (≈ 43.6 µM) | 16 (≈ 43.6 µM) | 16 (≈ 43.6 µM) | 16 (≈ 43.6 µM) | 64 (≈ 174 µM) | 0.4 |
| CCOC(=O)C1=C[C@@H](OC(CC)CC)[C@H](NC(C)=O)[C@@H](N)C1 [OSELTAMIVIR] |  |  |  |  |  |  |  |  |  |  |  |  |  | 0.012 |  |  |  |  |  | 1.6 |
| CC(=O)N1CCN(c2ccc(OCC3COC(Cn4ccnc4)(c4ccc(Cl)cc4Cl)O3)cc2)CC1 (stereo unspecified) [KETOCONAZOLE] | 1 (≈ 1.88 µM) | 1 (≈ 1.88 µM) |  |  |  |  |  |  |  |  |  |  |  |  |  |  |  |  |  |  |
| Nc1nc2c(ncn2COCCO)c(=O)[nH]1 [ACYCLOVIR] |  |  |  |  |  |  |  |  |  |  |  | 1.6 |  | 0.012 |  |  |  |  |  |  |
| C[C@H]1COc2c(N3CCN(C)CC3)c(F)cc3c(=O)c(C(=O)O)cn1c23.C[C@H]1COc2c(N3CCN(C)CC3)c(F)cc3c(=O)c(C(=O)O)cn1c23.O [LEVOFLOXACIN] |  |  | 64 | 32 | 0.5 |  |  |  | 0.12 |  | 128 |  |  |  | < 0.12 |  |  | < 0.12 | 1 |  |
| O=c1cc(CCl)oc(CN2CCC(O)(c3ccc(Br)cc3)CC2)c1O | 8 (≈ 18.7 µM) | 4 (≈ 9.33 µM) | 16 (≈ 37.3 µM) | 32 (≈ 74.6 µM) | 16 (≈ 37.3 µM) | 2 (≈ 4.67 µM) | 1 (≈ 2.33 µM) | 64 (≈ 149 µM) | 4 (≈ 9.33 µM) | 16 (≈ 37.3 µM) | 64 (≈ 149 µM) | 0.4 | 64 (≈ 149 µM) | 0.05 | 4 (≈ 9.33 µM) | 4 (≈ 9.33 µM) | 2 (≈ 4.67 µM) | 8 (≈ 18.7 µM) | 64 (≈ 149 µM) | 0.8 |
| CC(C)(C)OC(=O)N1CCN(Cc2oc(CCl)cc(=O)c2O)CC1 | 8 (≈ 22.3 µM) | 4 (≈ 11.1 µM) | 16 (≈ 44.6 µM) | 128 (≈ 357 µM) | 8 (≈ 22.3 µM) | 2 (≈ 5.57 µM) | 1 (≈ 2.79 µM) | 64 (≈ 178 µM) | 8 (≈ 22.3 µM) | 16 (≈ 44.6 µM) | 128 (≈ 357 µM) | 0.8 | 64 (≈ 178 µM) | 0.2 | 8 (≈ 22.3 µM) | 8 (≈ 22.3 µM) | 4 (≈ 11.1 µM) | 16 (≈ 44.6 µM) | 64 (≈ 178 µM) | 0.4 |
| GENTAMICIN |  |  |  |  |  |  |  |  |  | 2 |  |  |  |  |  |  |  |  |  |  |
| CC1(C)S[C@@H]2[C@H](NC(=O)[C@H](N)c3ccccc3)C(=O)N2[C@H]1C(=O)O [AMPICILLIN] |  |  | > 128 | > 128 | 0.5 (≈ 1.43 µM) | 0.5 (≈ 1.43 µM) | 0.12 (≈ 0.343 µM) | > 128 | 2 (≈ 5.72 µM) |  | > 128 |  | > 128 |  | 2 (≈ 5.72 µM) |  |  | 2 (≈ 5.72 µM) | > 128 |  |
| O=c1cc(CCl)oc(CN2CCN(Cc3ccc(Cl)c(Cl)c3)CC2)c1O | 8 (≈ 19.2 µM) | 4 (≈ 9.58 µM) | 16 (≈ 38.3 µM) | 128 (≈ 306 µM) | 16 (≈ 38.3 µM) | 2 (≈ 4.79 µM) | 1 (≈ 2.39 µM) | 4 (≈ 9.58 µM) | 8 (≈ 19.2 µM) | 16 (≈ 38.3 µM) | 128 (≈ 306 µM) | 0.4 | 4 (≈ 9.58 µM) | 0.05 | 8 (≈ 19.2 µM) | 8 (≈ 19.2 µM) | 4 (≈ 9.58 µM) | 16 (≈ 38.3 µM) | 64 (≈ 153 µM) | 0.8 |
| O=c1cc(CCl)oc(CN2CCC(O)(c3ccc(Cl)c(C(F)(F)F)c3)CC2)c1O | 8 (≈ 17.7 µM) | 4 (≈ 8.84 µM) | 16 (≈ 35.4 µM) | 32 (≈ 70.8 µM) | 16 (≈ 35.4 µM) | 2 (≈ 4.42 µM) | 1 (≈ 2.21 µM) | 64 (≈ 142 µM) | 4 (≈ 8.84 µM) | 16 (≈ 35.4 µM) | 64 (≈ 142 µM) | 0.8 | 64 (≈ 142 µM) | 0.05 | 4 (≈ 8.84 µM) | 4 (≈ 8.84 µM) | 2 (≈ 4.42 µM) | 8 (≈ 17.7 µM) | 64 (≈ 142 µM) | 0.4 |
| CC(=O)C1(c2ccccc2)CCN(Cc2oc(CCl)cc(=O)c2O)CC1 | 8 (≈ 21.3 µM) | 4 (≈ 10.6 µM) | 16 (≈ 42.6 µM) | 128 (≈ 341 µM) | 64 (≈ 170 µM) | 2 (≈ 5.32 µM) | 1 (≈ 2.66 µM) | 64 (≈ 170 µM) | 4 (≈ 10.6 µM) | 16 (≈ 42.6 µM) | 128 (≈ 341 µM) | 0.4 | 64 (≈ 170 µM) |  | 8 (≈ 21.3 µM) | 8 (≈ 21.3 µM) | 4 (≈ 10.6 µM) | 16 (≈ 42.6 µM) | 64 (≈ 170 µM) | 0.4 |
| O=c1cc(CCl)oc(CN2CCN(C(c3ccccc3)c3ccc(Cl)cc3)CC2)c1O (stereo unspecified) | 8 (≈ 17.4 µM) | 4 (≈ 8.71 µM) | 16 (≈ 34.8 µM) | 32 (≈ 69.7 µM) | 16 (≈ 34.8 µM) | 2 (≈ 4.35 µM) | 1 (≈ 2.18 µM) | 64 (≈ 139 µM) | 4 (≈ 8.71 µM) | 16 (≈ 34.8 µM) | 64 (≈ 139 µM) | 0.4 | 64 (≈ 139 µM) | 0.1 | 4 (≈ 8.71 µM) | 4 (≈ 8.71 µM) | 2 (≈ 4.35 µM) | 8 (≈ 17.4 µM) | 64 (≈ 139 µM) | 0.4 |
| CC1COc2c(N3CCN(C)CC3)c(F)cc3c(=O)c(C(=O)O)cn1c23 (stereo unspecified) [OFLOXACIN] |  |  | 64 (≈ 177 µM) | 32 (≈ 88.6 µM) | 1 (≈ 2.77 µM) |  |  |  | 0.12 (≈ 0.332 µM) |  | 64 (≈ 177 µM) |  |  |  | < 0.12 |  |  | < 0.12 | 1 (≈ 2.77 µM) |  |
